This is an account of results in PubChem BioAssay.

Each structure is given as a SMILES string. Active and inactive are the calls of the source.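 Rule for the calls, unless noted: active = inhibition of the reporter signal at or above 50%; inactive = inhibition below 50%.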

Assay [1] in a line: inhibitors of TNFa-induced NFkB p65 translocation, primary screen, imaging, HUVEC, MLSMR starter and 10KST1 sets (AID 438;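 active = inhibition above 20% together with a positive visual image hit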;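 note: compound added about 3h40 before a 20 min TNFalpha stimulation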;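 for inhibition: signal is the nuclear over cytoplasmic p65 intensity ratio per well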). The conditions noted are these: HUVEC TNFa-induced p65 nuclear translocation; cell count: measured here: nuclei count (cytotoxicity indicator), at 2.08 µM; inhibition: at 2 µM, stronger effect = higher value, 0% TNFa-plus-vehicle, 100% no-TNFa wells.
The nature of assay [2]: inhibitors of mutant huntingtin aggregation, primary screen, imaging, exon1htt(103Q)mCFP cells, high-content imaging (AID 483;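 active = visual image review flags a hit and inhibition of aggregation exceeds 20%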;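 note: compound exposure lasted 3 days before fixation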;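 for nuclei count: percent of the per-plate median nuclei count of sample wells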). Particulars: exon1htt(103Q)mCFP cell line, aggregate imaging, at 2 µM; inhibition of aggregation: stronger effect = higher value; nuclei count: measured here: cell count, toxicity.
Assay [3] can be described thus: inhibitors of E-selectin induction by TNFa, primary screen, imaging, HUVEC, immunofluorescence, MLSMR starter and 10KST1 sets (AID 487;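 active = visually confirmed hit in the image check and inhibition above 20%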;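 for inhibition: signal is fraction of cell area covered by stained E-selectin grains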;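 for nuclei count: 100% = median nuclei count of all wells on the same plate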). Particulars: HUVEC TNFalpha-induced E-selectin immunofluorescence imaging, at 2 µM; inhibition: stronger effect = higher value; nuclei count: measured here: cell number, toxicity.
For assay [4], the target named is Voltage-gated potassium channel subunit beta-2 (Rattus norvegicus) (UniProt P62483). The experiment in a line: KvBeta enzyme negative modulators, primary screen, biochemical, NADPH fluorescence (AID 622;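 active = fluorescence slope higher than the sample average by over 3 SD, cut at about -0.22 in these data, passing the limit was not always enough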;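 note: slope of raw intensity against log time taken from 70 to 1610 s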). The conditions noted are these: recombinant KvBeta, 4-cyanobenzaldehyde reduction, at 10 µM, stronger effect = higher value.
For assay [5] the target is unchanged. Put plainly: KvBeta positive modulators, primary screen, biochemical, NADPH fluorescence (AID 623;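 active = NADPH fluorescence slope more negative than the mean of all samples by about 3 SD, 99.7% confidence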;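 note: fluorescence intensity change per second fitted from 20 to 320 s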). The conditions noted are these: Recombinant KvBeta, NADPH fluorescence decrease slope, 10 min; at 10 µM; stronger effect = lower value.
The target in assay [6] is Muscarinic acetylcholine receptor M4 (Homo sapiens) (UniProt P08173). The experiment in a line: compounds altering M4/GIRK thallium flux, either direction, primary screen, M4 allosteric agonist project, cell-based, HEK293 M4/GIRK, BTC-AM (AID 625;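 active = fluorescence slope after compound addition differing from the mean of all tested samples at 99.7% confidence, mostly higher but some lower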;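 note: thallium influx through GIRK channels coupled to M4 in HEK293 cells with BTC-AM dye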). Particulars: at 10 µM, actives lie on both sides. The method, boiled down:
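System: HEK293 cells with M4 receptor and GIRK channels | Incubation: Cells overnight at 37 °C, BTC-AM loading 1 h, reads 2 min total | Technique: Kinetic BTC-AM fluorescence sampled at 1 Hz, 10 s pre-addition baseline | Measure: Post-addition slope, 15–24 s, of baseline-normalized fluorescence | Control set: Carbachol positive, DMSO negative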

A short description of assay [7]: inhibitors of Sendai virus-induced IRF3 signaling, primary screen, TLR/RLR signaling modifier project, cell-based, Sendai virus stimulus, luciferase, 10K MLSCN set (AID 602276;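 active = inhibition at or above 50% at 10 µM; inactive = inhibition below 50%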;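 note: firefly luciferase from ISG56 promoter only with Renilla not read in this screen; 0% = Sendai virus plus DMSO and 100% = medium plus DMSO without virus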). The conditions noted are these: HEK293 RL24 IRF3 luciferase reporter, at 10 µM, stronger effect = higher value. In general terms: In a reporter assay the amount or activity of a reporter protein is the signal.

Assay [8] is described as follows: inhibitors of poly I:C-induced TLR3 signaling, primary screen, cell-based, poly I:C stimulus, luciferase, 10K MLSCN set (AID 602277). Particulars: HEK293-TLR3 RL24 IRF3 luciferase reporter, at 10 µM, stronger effect = higher value.

Chain of Muscarinic acetylcholine receptor M4 (Homo sapiens) (P08173 whole entry, looked up): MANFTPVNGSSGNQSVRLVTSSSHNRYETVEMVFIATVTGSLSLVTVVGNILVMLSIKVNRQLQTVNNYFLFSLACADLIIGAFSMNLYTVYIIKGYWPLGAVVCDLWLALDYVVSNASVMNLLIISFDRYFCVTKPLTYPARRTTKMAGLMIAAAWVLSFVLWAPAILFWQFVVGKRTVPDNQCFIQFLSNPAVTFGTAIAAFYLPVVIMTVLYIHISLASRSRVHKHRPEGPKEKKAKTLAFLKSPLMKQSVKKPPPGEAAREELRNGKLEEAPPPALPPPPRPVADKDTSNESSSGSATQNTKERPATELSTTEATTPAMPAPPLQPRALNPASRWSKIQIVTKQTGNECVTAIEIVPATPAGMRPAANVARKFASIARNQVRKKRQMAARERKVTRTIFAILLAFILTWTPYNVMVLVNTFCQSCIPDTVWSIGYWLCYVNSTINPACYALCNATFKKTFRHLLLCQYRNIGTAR
Chain of Voltage-gated potassium channel subunit beta-2 (Rattus norvegicus) (P62483 whole entry, looked up): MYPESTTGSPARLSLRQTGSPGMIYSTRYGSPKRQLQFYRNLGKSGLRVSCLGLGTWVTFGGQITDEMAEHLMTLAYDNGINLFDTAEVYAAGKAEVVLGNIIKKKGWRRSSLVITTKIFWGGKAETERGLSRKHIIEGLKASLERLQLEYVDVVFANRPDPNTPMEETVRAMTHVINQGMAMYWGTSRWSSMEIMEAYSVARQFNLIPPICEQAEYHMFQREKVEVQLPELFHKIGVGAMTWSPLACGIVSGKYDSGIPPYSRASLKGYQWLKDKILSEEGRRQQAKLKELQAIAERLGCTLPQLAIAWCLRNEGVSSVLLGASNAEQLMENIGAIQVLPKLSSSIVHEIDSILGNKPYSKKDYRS

The inhibition is the change of the read-out against control, counted positive when it falls. For `CC(C)(C)N(Cc1cc2ccccc2[nH]c1=O)C(=O)C1CCCCC1`, the cell count in assay [1] is 510. The inhibition in assay [1] was -1.4% (inactive); in assay [3] it was 4% (inactive); in assay [7] it was -3.62% (inactive); in assay [8], 9.15% (inactive). Further, in assay [2], the inhibition of aggregation is -4.5% (inactive). The nuclei count was 110% in assay [2] and 95.6% in assay [3]. Besides, the figures for the fluorescence slope in assay [4] and in assay [6] were -0.455 (inactive) and 0.00597 (inactive), respectively. Besides, in assay [5], the NADPH fluorescence slope is -7.9e-05 (inactive).

As for `CN(c1cccc(NS(=O)(=O)c2cccs2)c1)S(C)(=O)=O`, in assay [1], the cell count was determined as 427. Moreover, the inhibition is 2.4% (inactive) in assay [1], -5% (inactive) in assay [3], 21.9% (inactive) in assay [7] and 15.4% (inactive) in assay [8]. In assay [2], the inhibition of aggregation is -15.2% (inactive). Further, the nuclei count in assay [2] was determined as 110%; in assay [3] it was 109%. In addition, the fluorescence slope in assay [4] was -0.446 (inactive); in assay [6] it was 0.00491 (inactive). Further, the NADPH fluorescence slope in assay [5] is -2.2e-06 (inactive).

For `O=C1CNCc2[nH]c3ccccc3c2N1c1ccccc1`, in assay [1], the cell count stood at 377. In addition, the inhibition is 3.9% (inactive) in assay [1], -124% (inactive) in assay [3], 17.2% (inactive) in assay [7] and 17.9% (inactive) in assay [8]. The inhibition of aggregation in assay [2] was 9.4% (inactive). Besides, the nuclei count came to 104% in assay [2] and 118% in assay [3]. Also, the fluorescence slope in assay [4] is -0.509 (inactive); in assay [6], 0.00541 (inactive). Besides, the NADPH fluorescence slope in assay [5] is -3.5e-05 (inactive).

For the compound `Cc1ccccc1-c1nc(CN2CCC(C(=O)NCCCN3CCOCC3)CC2)c(C)o1`, the cell count in assay [1] amounted to 598. Further, the inhibition is -5.3% (inactive) in assay [1], -67.2% (inactive) in assay [3], -3.78% (inactive) in assay [7] and 22.4% (inactive) in assay [8]. For the same compound, the inhibition of aggregation in assay [2] was -16.7% (inactive). For the same compound, the values for the nuclei count in assay [2] and in assay [3] were 89.8% and 102%, respectively. For the same compound, the fluorescence slope in assay [4] is -0.496 (inactive); in assay [6], 0.00497 (inactive). For the same compound, in assay [5], the NADPH fluorescence slope is 6.2e-05 (inactive).

On to `O=C(Cn1c(=O)[nH]c2ccsc2c1=O)NC1CCCCCC1`, for which, in assay [1], the cell count came to 468. For the same compound, the inhibition was -0.7% (inactive) in assay [1], 13.2% (inactive) in assay [3], 17.6% (inactive) in assay [7] and 9.21% (inactive) in assay [8]. Moreover, the inhibition of aggregation in assay [2] was 19.2% (inactive). Further, the results for the nuclei count in assay [2] and in assay [3] were 104% and 107%, respectively. Besides, the fluorescence slope is -0.26 (inactive) in assay [4] and 0.0062 (inactive) in assay [6]. Also, the NADPH fluorescence slope in assay [5] was -3.5e-06 (inactive).

With `CCC(c1nnnn1CCOC)N(Cc1ccc(C)cc1)Cc1cc2cc(OC)ccc2[nH]c1=O` (centres undefined), in assay [1], the cell count was 519. Further, the inhibition in assay [1] was 1.9% (inactive); in assay [3], -127% (inactive); in assay [7] it was 19% (inactive); in assay [8] it was 27.8% (inactive). In addition, the inhibition of aggregation in assay [2] is 11.8% (inactive). The values for the nuclei count in assay [2] and in assay [3] were 99.2% and 134%, respectively. Besides, the figures for the fluorescence slope in assay [4] and in assay [6] were -0.565 (inactive) and 0.00576 (inactive), respectively. For the same compound, the NADPH fluorescence slope in assay [5] was -5.3e-05 (inactive).

With `O=C(COc1ccccc1Cl)N1CCCC1`, the cell count in assay [1] is 236. For the same compound, the inhibition in assay [1] was 11.7% (inactive); in assay [3] it was -66.3% (inactive); in assay [7], -16% (inactive); in assay [8], -18.4% (inactive). Further, the inhibition of aggregation in assay [2] is -1.6% (inactive). Further, the figures for the nuclei count in assay [2] and in assay [3] were 83.7% and 152%, respectively. Further, the fluorescence slope is -0.528 (inactive) in assay [4] and 0.00495 (inactive) in assay [6]. Also, the NADPH fluorescence slope in assay [5] is 2.9e-05 (inactive).

Consider `O=C(NC1CCCCC1)C(c1ccco1)N(Cc1cccnc1)C(=O)C1COc2ccccc2O1` (centres undefined), for which the cell count in assay [1] was 509. Moreover, the inhibition was -13.1% (inactive) in assay [1], -4.6% (inactive) in assay [3], 22.1% (inactive) in assay [7] and 35.6% (inactive) in assay [8]. Further, the inhibition of aggregation in assay [2] is -14.5% (inactive). Further, the nuclei count in assay [2] is 111%; in assay [3] it was 198%. The figures for the fluorescence slope in assay [4] and in assay [6] were -0.607 (inactive) and 0.00322 (inactive), respectively. The NADPH fluorescence slope in assay [5] was -1e-05 (inactive).

Take `O=C(COC(=O)c1cc(S(=O)(=O)N2CCOCC2)ccc1O)NCC1CCCO1` (centres undefined): the cell count in assay [1] was found to be 426. The inhibition in assay [1] was 9.7% (inactive); in assay [3] it was -39.1% (inactive); in assay [7] it was 15.4% (inactive); in assay [8], 24.6% (inactive). In addition, in assay [2], the inhibition of aggregation is -4.1% (inactive). In addition, the figures for the nuclei count in assay [2] and in assay [3] were 88.7% and 113%, respectively. Moreover, the values for the fluorescence slope in assay [4] and in assay [6] were -0.345 (inactive) and 0.00615 (inactive), respectively. Moreover, the NADPH fluorescence slope in assay [5] is 5.4e-05 (inactive).
